Experimental data published in paper PMC7610821 (Chemical communications (Cambridge, England), 2020).

What was measured:
[1] = tested on: Histone 3 Lysine 56 acetylation (H3K56Ac); experiment: H3K56 acetylation by quantitative western blotting in ES cells; format: cell-based; details: E14 mouse ES cells, 24h; CI-994 = 40μM, Panobinostat = 30 nM
[2] = target: LSD1-CoREST-HDAC1 complex (Homo sapiens, UniProt Q13547); experiment: AMC-fluorescence histone deacetylase inhibition assay with purified complex; format: biochemical; details: compared with CI-994, Fig 3A
Chain of LSD1-CoREST-HDAC1 complex (Q13547 whole entry, other chains not shown): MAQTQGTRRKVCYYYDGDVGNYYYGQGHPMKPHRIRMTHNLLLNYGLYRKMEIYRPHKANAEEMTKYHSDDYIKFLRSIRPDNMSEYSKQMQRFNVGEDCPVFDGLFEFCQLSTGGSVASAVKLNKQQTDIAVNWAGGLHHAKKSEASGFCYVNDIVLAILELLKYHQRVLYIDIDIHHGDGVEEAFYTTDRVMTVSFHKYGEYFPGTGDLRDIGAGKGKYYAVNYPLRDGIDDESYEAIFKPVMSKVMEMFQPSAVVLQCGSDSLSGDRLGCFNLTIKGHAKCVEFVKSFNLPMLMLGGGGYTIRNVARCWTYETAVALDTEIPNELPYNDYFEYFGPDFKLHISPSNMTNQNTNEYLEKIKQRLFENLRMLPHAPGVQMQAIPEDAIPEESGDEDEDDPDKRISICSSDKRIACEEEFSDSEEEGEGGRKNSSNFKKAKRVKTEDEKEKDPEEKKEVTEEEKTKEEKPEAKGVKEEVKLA
Chain of LSD1-CoREST-HDAC1 complex (Q9UKL0 86-485 partner limits assumed, other chains not shown): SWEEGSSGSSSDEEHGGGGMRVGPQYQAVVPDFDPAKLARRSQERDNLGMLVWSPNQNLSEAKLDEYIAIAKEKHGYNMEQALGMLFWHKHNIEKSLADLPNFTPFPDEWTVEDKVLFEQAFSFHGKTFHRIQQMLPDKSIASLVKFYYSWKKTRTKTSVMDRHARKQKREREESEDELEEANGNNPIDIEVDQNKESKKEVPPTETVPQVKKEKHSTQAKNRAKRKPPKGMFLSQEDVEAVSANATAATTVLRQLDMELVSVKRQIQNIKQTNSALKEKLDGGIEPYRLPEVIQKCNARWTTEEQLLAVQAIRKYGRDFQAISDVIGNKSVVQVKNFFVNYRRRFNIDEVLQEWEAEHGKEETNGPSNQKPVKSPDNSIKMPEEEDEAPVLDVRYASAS

HCT116 cells = experiment: Cell viability of HCT116 cells by flow cytometry; format: cell-based, human; details: HCT116, 40μM, 48 hours
Outline: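 Human colon cancer HCT116 cells were exposed to the test compound at 10 and 40 μM. A reference class I HDAC inhibitor was run alongside. Viability was scored by flow cytometry after 48 h of treatment.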

Cc1[nH]c2ccccc2c1CCNCc1ccc(/C=C/C(=O)NO)cc1 [Panobinostat]
H3K56 acetylation increase, fold compared to non-treated cells [1]: 15-20 fold

CC(=O)Nc1ccc(C(=O)Nc2ccccc2NC(=O)OC(C)(C)C)cc1 [Compound 5]
HDAC inhibition of the LSD1-CoREST-HDAC1 complex (in words) [2]: no HDAC inhibition

CC(=O)Nc1ccc(C(=O)Nc2ccccc2N)cc1 [CI-994]
Cell death (HCT116 cells): 73%
